Data reported in ChEMBL document CHEMBL1125745, “Unsaturated and carbocyclic nucleoside analogues: synthesis, antitumor, and antiviral activity” (J Med Chem, 1991).
pEC50, pIC50: −log10 of the molar value.

Key:
[1] = species: Mus musculus; assay: Concentration that reduces Friend murine leukemia virus titer by 50%; format: functional, organism-based
Method in brief: (§1)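 SC-1 cells (1 × 10^4/well) were pretreated with polybrene, infected 2 h at 37 °C with F-MuLV or R-MuLV in EMEM-5 with 8 µg/mL polybrene, washed, and refed with analogue for 72 h. They were then UV-irradiated and overlaid with XC cells (2 × 10^5) for 48 h, fixed and stained with crystal violet. Multinucleated cells were counted and EC50 was taken by linear regression versus untreated cultures.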

[2] = species: Mus musculus; assay: Cytotoxicity was evaluated and represented as IC50.; format: functional
Method in brief: (§2)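 SC-1 cells (1 × 10^4 cells/mL) were seeded, incubated overnight at 37 °C, refed with EMEM-10 and given diluted analogue in triplicate for 72 h at 37 °C. Cells were trypsinized and counted in a Coulter counter. The mean of three wells gave percent of control count, and IC50 was calculated by linear regression.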

[3] = species: Mus musculus; assay: Concentration that reduces Rauscher murine leukemia virus titer by 50%; format: functional, organism-based; method in brief: as §1
[4] = Selectivity index is the ratio of IC50 to EC50 of F-MuLV.; format: functional
[5] = Selectivity index which is the ratio of IC50 to EC50 of R-MuLV.; format: functional
[6] = test system: L1210; assay: Inhibitory activity against murine leukemia L1210 cells; format: functional, cell-based; conditions: Mus musculus
[7] = species: Mus musculus; assay: Cytotoxicity was evaluated; format: functional; method in brief: as §2
[8] = Cytotoxicity was evaluated against low malignancy line at 250 ug/disk.; format: functional
Method in brief: (§3)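 Disk zone assay: analogue dilutions on 6.5 mm paper disks were placed on dishes with a 0.8% agar bottom layer and a 0.44% soft-agar top layer of tumor cells (≤1 × 10^5/plate) in Fishers-CMRL-1066 with 12% horse serum. Plates were incubated 6-10 days and the inhibition zone was measured by microscope; 200 zone units = 6 mm.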

[9] = test system: L1210; assay: Cytotoxicity was evaluated against L1210 leukemia cell line at 250 ug/disk.; format: functional, Mus musculus; method in brief: as §3
[10] = test system: PO3; assay: Cytotoxicity was evaluated against PO3 cell line at 250 ug/disk.; format: functional, Mus musculus; method in brief: as §3
[11] = species: Homo sapiens; assay: Cytotoxicity was evaluated against C116 human solid tumor at 500 ug/disk.; format: functional; method in brief: as §3
[12] = test system: MC-38; assay: Cytotoxicity was evaluated against C38 solid tumor of mouse at 500 ug/disk.; format: functional; parameters: unit not given beside the values; method in brief: as §3
[13] = Cytotoxicity was evaluated against low malignancy line at 1000 ug/disk.; format: functional; method in brief: as §3
[14] = test system: L1210; assay: Cytotoxicity was evaluated against L1210 leukemia cell line at 1000 ug/disk.; format: functional, Mus musculus; method in brief: as §3
[15] = (§4) Inhibition of incorporation of labeled precursor into macromolecules of noninfected SC-1 cells with the compound at a concentration 300 uM determined against leucine.; format: functional
Method in brief: (§5)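 SC-1 cells seeded in 24-well trays at 1 × 10^4 cells/mL, incubated overnight at 37 °C, then exposed to analogue for 72 h at 37 °C. Labeled thymidine (2.5 µCi), [3H-5,6]uridine or [3H-4,5]leucine was added. After 4 h, cells were washed with cold PBS, lysed in 1% SDS/0.01 M EDTA/0.01 M Tris pH 7.7, and lysates were dried on GF/B filters. Result given as % of untreated incorporation.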

[16] = (§6) Inhibition of incorporation of labeled precursor into macromolecules of noninfected SC-1 cells with the compound at a concentration 300 uM determined against thymidine; format: functional; method in brief: as §5
[17] = (§7) Inhibition of incorporation of labeled precursor into macromolecules of noninfected SC-1 cells with the compound at a concentration 300 uM determined against uridine.; format: functional; method in brief: as §5
[18] = (§8) Inhibition of incorporation of labeled precursor into macromolecules of noninfected SC-1 cells with the compound at a concentration 100 uM determined against leucine.; format: functional
Method in brief: (§9)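 Noninfected SC-1 cells were incubated with analogue as in the cytotoxicity setup, and [3H]thymidine, [3H]uridine or [3H]leucine was added. After 4 h, wells were washed with ice-cold PBS and cells were lysed in 1% SDS, 0.01 M EDTA, 0.01 M Tris pH 7.7. Lysates were dried on glass-fiber filters, and label is expressed as percent of incorporation in untreated cells.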

[19] = (§10) Inhibition of incorporation of labeled precursor into macromolecules of noninfected SC-1 cells with the compound at a concentration 100 uM determined against thymidine; format: functional; method in brief: as §9
[20] = (§11) Inhibition of incorporation of labeled precursor into macromolecules of noninfected SC-1 cells with the compound at a concentration 100 uM determined against uridine.; format: functional; method in brief: as §9
[21] = Cytotoxicity was evaluated against CO9 solid tumor of mouse at 500 ug/disk.; format: functional; method in brief: as §3
[22] = test system: L1210; assay: Cytotoxicity was evaluated against L1210 leukemia cell line at 500 ug/disk.; format: functional, Mus musculus; method in brief: as §3
[23] = Cytotoxicity was evaluated against low malignancy line at 500 ug/disk.; format: functional; method in brief: as §3
[24] = species: Homo sapiens; assay: Cytotoxicity was evaluated against PO1 human solid tumor at 500 ug/disk.; format: functional; method in brief: as §3
[25] = species: Mus musculus; assay: as §4; format: functional; method in brief: as §5
[26] = species: Mus musculus; assay: as §6; format: functional; method in brief: as §5
[27] = species: Mus musculus; assay: as §7; format: functional; method in brief: as §5
[28] = species: Mus musculus; assay: as §8; format: functional; method in brief: as §9
[29] = species: Mus musculus; assay: as §10; format: functional; method in brief: as §9
[30] = species: Mus musculus; assay: as §11; format: functional; method in brief: as §9

| SMILES | pEC50 [1] | pEC50 [3] | SI [4] | SI [5] | pIC50 [6] | other results |
| --- | --- | --- | --- | --- | --- | --- |
| O=C(O)P(=O)(O)O [FOSCARNET] | 3.96 | 4.37 | 9.1 | 23.4 | – | pIC50 [2]: 3.00 |
| Nc1ncnc2c1ncn2/C=C\CCO | 3.71 | 3.80 | > 1.6 | > 1.9 | 3.70 | pIC50 [7]: < 3.52 |
| Nc1ncnc2c1ncn2C/C=C\CO | 3.76 | 3.91 | > 1.7 | > 2.4 | 3.31 | Cytotoxicity [8]: 240; Cytotoxicity [9]: 200; pIC50 [7]: < 3.52; Cytotoxicity [10]: 260 |
| Nc1ncnc2c1ncn2CCCCCl | – | – | – | – | < 3.36 | – |
| Nc1ccn(CC#CCO)c(=O)n1 | – | – | – | – | < 3.26 | – |
| Cc1cn(C=C=CCO)c(=O)nc1N | – | – | – | – | 3.21 | Cytotoxicity [11]: 500; Cytotoxicity [12]: 520; Cytotoxicity [13]: 550; Cytotoxicity [14]: 500 |
| Nc1ccn(C=C=CCO)c(=O)n1 | 5.09 | 4.94 | 60.4 | 42.5 | 3.25 | Precursor inhibition [15]: 75%; Precursor inhibition [16]: 67%; Precursor inhibition [17]: 51%; Precursor inhibition [18]: 91%; Precursor inhibition [19]: 89%; Precursor inhibition [20]: 75%; pIC50 [7]: 3.31 |
| N=c1ncn2c3c1ncn3CC=CC2 | – | – | – | – | < 3.00 | – |
| Nc1nc(O)c2ncn(C/C=C\CO)c2n1 | – | – | – | – | 3.17 | – |
| Nc1ncnc2c1ncn2[C@H]1CC[C@@H](CO)O1 | 6.00 | 5.59 | 83.8 | 32.2 | – | pIC50 [7]: 4.08 |
| Cc1cn(C/C=C\CO)c(=O)[nH]c1=O | – | – | – | – | < 3.00 | – |
| Cc1cn(C/C=C\CCl)c(=O)[nH]c1=O | – | – | – | – | 4.34 | Cytotoxicity [21]: 320; Cytotoxicity [22]: 610; Cytotoxicity [23]: 400; Cytotoxicity [24]: 550 |
| O=c1[nH]c(=O)n2c3c1ncn3CC=CC2 | – | – | – | – | < 3.00 | – |
| NC(=O)c1ncn([C@@H]2O[C@H](CO)[C@@H](O)[C@H]2O)n1 [RIBAVIRIN] | 5.08 | 4.49 | 6.3 | 1.6 | – | pIC50 [7]: 4.28 |
| Nc1ncnc2c1ncn2C/C=C/CCl | – | – | – | – | 4.35 | Cytotoxicity [12]: 600; Cytotoxicity [22]: 630; Cytotoxicity [23]: 400 |
| Cc1cn(C=C=CCO)c(=O)[nH]c1=O | – | – | – | – | 4.00 | – |
| NC1=NC(Cl)c2c(ncn2C/C=C/CCl)N1 (stereo unspecified) | – | – | – | – | 4.41 | Cytotoxicity [12]: 700; Cytotoxicity [22]: 800; Cytotoxicity [23]: 600 |
| Cc1cn(CC#CCO)c(=O)[nH]c1=O | – | – | – | – | < 3.30 | – |
| Nc1ncnc2c1ncn2C/C=C/CO | – | – | – | – | 3.90 | – |
| Nc1ncnc2c1ncn2CC#CCO | 3.61 | 3.81 | 1.7 | 2.6 | 3.31 | Precursor inhibition [25]: 75%; Precursor inhibition [26]: 36%; Precursor inhibition [27]: 66%; Precursor inhibition [28]: 88%; Precursor inhibition [29]: 60%; Precursor inhibition [30]: 67%; pIC50 [2]: 3.39 |
| NC1=NC(N)c2c(ncn2C=C=CCO)N1 (stereo unspecified) | 3.93 | 3.93 | 2.2 | 2.2 | 4.22 | Cytotoxicity [11]: 200; Cytotoxicity [12]: 180; Cytotoxicity [14]: 150; Cytotoxicity [23]: 40; pIC50 [7]: 3.59 |
